Calls of active or inactive are those of the source. No cut-off for these calls is given here.
Assays:
[1] = Hepatic clearance in human liver microsomes at 1 uM preincubated for 5 mins followed by NADPH addition and measured after 45 mins by LC/MS/MS analysis; format: ADME, microsome
[2] = Hepatic clearance in Sprague-Dawley rat liver microsomes at 1 uM preincubated for 5 mins followed by NADPH addition and measured after 45 mins by LC/MS/MS analysis; format: ADME, microsome
Summary of the method: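 Pooled liver microsomes at 0.5 mg/mL: human (mixed gender), male Sprague-Dawley rat, or male CD-1 mouse, with test compound at 1 μM, triplicate. In vitro t1/2 is scaled to CLint (45 mg microsomes/g liver; 45 g liver/kg scaling factor). CLhep uses well-stirred model with hepatic blood flow 21 (human), 70 (rat), 90 (mouse) mL/min/kg.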

[3] = Drug uptake in BALB/c mouse blood at 25 mg/kg, po via gavage measured after 4 hrs post dose by […]; format: ADME, organism-based; conditions: read-out: Drug uptake
Summary of the method: (§1)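 BALB/c mice get a single oral gavage dose of 25 mg/kg; tissues are collected 4 h post-dose. About 100 mg tissue is diluted 5-fold in PBS and homogenized. Homogenate is extracted as for plasma (ketoconazole internal standard, acetonitrile extraction) and quantified by HPLC-UV at 291 nm, 0.1 μM detection limit, n=2.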

[4] = Drug uptake in BALB/c mouse brain at 25 mg/kg, po via gavage measured after 4 hrs post dose by […]; format: ADME, organism-based; conditions: read-out: Drug uptake; summary of the method: as §1
[5] = target: Lanosterol 14-alpha-demethylase (Trypanosoma brucei brucei (strain 927/4 GUTat10.1)) (UniProt Q385E8); assay: Inhibition of Trypanosoma brucei […] CYP51 expressed in Escherichia coli using [3-3H]-obtusifoliol as substrate after 60 mins by LC-MS analysis
Summary of the method: (§2)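 Reconstituted reaction: 1 μM purified CYP51, 2 μM T. brucei NADPH-P450 reductase, 100 μM dilauroylphosphatidylcholine, isocitrate dehydrogenase/isocitrate regeneration, 50 mM K phosphate pH 7.2, 10% glycerol. [3-3H]sterol substrate at 50 μM final (eburicol for T. cruzi; obtusifoliol for T. brucei and L. infantum) with inhibitor at 1.1 μM final. Preincubate 60 s at 37 °C, start with 100 μM NADPH, run 60 min, EtOAc extraction. Gives % inhibition of 14α-demethylation, triplicate, mean ± SD.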

[6] = target: Sterol 14-alpha demethylase (Trypanosoma cruzi (strain CL Brener)) (UniProt Q7Z1V1); assay: Inhibition of Trypanosoma cruzi Y CYP51 expressed in Escherichia coli using [3-3H]-eburicol as substrate after 60 mins by LC-MS analysis; summary of the method: as §2
[7] = system: Trypanosoma cruzi; assay: Antiparasitic activity against GFP-expressing Trypanosoma cruzi Y amastigote formss infected in cardiomyocytes assessed as reduction in rate of parasite multiplication within infected cardiomyocytes measured at 72 hrs post infection by fluorescence microscopy; format: functional, organism-based
Summary of the method: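 GFP-expressing trypomastigotes (Tulahuen or Y strain) infect cardiomyocyte monolayers at 10 parasites per cell, in DMEM + 10% FBS. Unbound parasites are washed off. At 24 h of infection, inhibitors at 0.5–25 nM in DMSO/DMEM are added and cultured 48 h. Read-out is at 72 h post-infection as GFP fluorescence (RFU) after PBS wash; microscopy uses paraformaldehyde fixation, DAPI and phalloidin stain. Triplicate.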

[8] = system: Mus musculus; assay: Toxicity in Swiss Webster mouse assessed as effect on motility at 200 mg/kg, po administered as single dose measured after 48 hrs; format: organism-based; conditions: in vivo
Summary of the method: (§3)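 Swiss Webster mice (21–23 g, n=3) get a single oral 200 mg/kg dose, given as in the PK study. They are inspected for toxic and sub-toxic signs per OECD guidelines (behaviour, motility, neurological state, skin, fur), and body weight is tracked 0–48 h. At 48 h, mice are euthanized and organ weights are normalized to body weight. Blood is taken for haematology and plasma biochemistry.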

[9] = system: Mus musculus; assay: Toxicity in Swiss Webster mouse assessed as effect on neurological conditions at 200 mg/kg, po administered as single dose measured after 48 hrs; format: organism-based; conditions: in vivo; summary of the method: as §3
[10] = system: Mus musculus; assay: Toxicity in Swiss Webster mouse assessed as effect on liver weight at 200 mg/kg, po administered as single dose measured after 48 hrs; format: organism-based; conditions: in vivo; summary of the method: as §3
[11] = system: Mus musculus; assay: Toxicity in Swiss Webster mouse assessed as effect on lung weight at 200 mg/kg, po administered as single dose measured after 48 hrs; format: organism-based; conditions: in vivo; summary of the method: as §3

Chain of Lanosterol 14-alpha-demethylase (Trypanosoma brucei brucei (strain 927/4 GUTat10.1)) (Q385E8 1-481): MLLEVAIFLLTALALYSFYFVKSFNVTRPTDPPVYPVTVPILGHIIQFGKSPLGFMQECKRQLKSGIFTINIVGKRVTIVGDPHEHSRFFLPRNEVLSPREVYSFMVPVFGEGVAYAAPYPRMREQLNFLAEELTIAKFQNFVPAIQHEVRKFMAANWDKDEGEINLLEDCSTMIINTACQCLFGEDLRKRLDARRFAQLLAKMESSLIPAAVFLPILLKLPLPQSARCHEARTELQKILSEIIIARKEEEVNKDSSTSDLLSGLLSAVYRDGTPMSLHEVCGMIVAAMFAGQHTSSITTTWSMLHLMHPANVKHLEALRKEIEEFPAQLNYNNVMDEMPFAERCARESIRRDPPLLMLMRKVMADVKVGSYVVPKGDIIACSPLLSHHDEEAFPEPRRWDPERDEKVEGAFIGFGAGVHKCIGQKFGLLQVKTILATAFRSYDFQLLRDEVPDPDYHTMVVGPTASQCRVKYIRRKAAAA
Chain of Sterol 14-alpha demethylase (Trypanosoma cruzi (strain CL Brener)) (Q7Z1V1 whole entry, looked up): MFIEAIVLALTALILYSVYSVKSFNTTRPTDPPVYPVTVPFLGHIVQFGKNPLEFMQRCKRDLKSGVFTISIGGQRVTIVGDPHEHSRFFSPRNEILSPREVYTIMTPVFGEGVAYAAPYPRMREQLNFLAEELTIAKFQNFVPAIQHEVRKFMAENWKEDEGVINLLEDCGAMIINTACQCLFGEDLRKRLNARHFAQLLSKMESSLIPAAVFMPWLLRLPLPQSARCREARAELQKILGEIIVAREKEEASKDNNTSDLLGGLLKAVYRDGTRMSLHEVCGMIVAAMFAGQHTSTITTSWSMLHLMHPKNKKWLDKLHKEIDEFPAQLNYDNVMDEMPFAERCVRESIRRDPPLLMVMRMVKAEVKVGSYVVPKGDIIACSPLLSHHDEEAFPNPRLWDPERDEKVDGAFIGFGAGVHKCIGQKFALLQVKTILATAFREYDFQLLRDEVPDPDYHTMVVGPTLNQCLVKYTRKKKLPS

Compound: O=C(N[C@@H](Cn1ccnc1)c1c(F)cc(-c2ccc(F)cc2)cc1F)c1ccc(-c2nnc(-c3ccccc3)o2)cc1
- CLhep predicted at 1 µM [1]: 10.1 mL/min/kg
- CLhep predicted at 1 µM [2]: 31.1 mL/min/kg
- concentration at 4 h [3]: 25 µM
- concentration at 4 h [4]: 3000 nM
- inhibition [5]: Active
- inhibition [6]: Active
- EC50 [7]: 1 nM
- Activity [8]: Non-Toxic
- Activity [9]: Non-Toxic
- Activity [10]: Non-Toxic
- Activity [11]: Non-Toxic

— ChEMBL document CHEMBL4257584, “Sterol 14α-Demethylase Structure-Based Optimization of Drug Candidates for Human Infections with the Protozoan Trypanosomatidae” (J Med Chem, 2018)
